# Bioassay records (PubChem BioAssay)
# CaV13 FRET inh: Disruptors of the CACNA1D IQ motif to Ca2+-dependent inactivation inhibitor domain association, primary screening, Förster resonance energy transfer in intact living …; HEK cells, CFP/YFP FRET ICDI-IQ, plate reader, 10 min; percent FRET-ratio fall versus neutral wells; inhibition, % at 12.3 µM; actives 0.098% (n = 340,000);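 active = mean replicate inhibition of at least 30% and at least 1% of replicates passing that level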;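 note: 0% = median of the neutral control wells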
# PvdQ acylase: P. aeruginosa PvdQ acylase inhibition; purified PvdQ acylase, fluorescence plate reader; inhibition, % at 10 µM; actives 0.063% (n = 340,000); in the data active = inhibition above about 30%, passing the limit was not always enough;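 note: 0% = vehicle neutral wells and 100% = reference inhibitor wells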
# PfHsp90 set2: inhibits growth of yeast expressing Plasmodium falciparum Hsp90 | actives 0.32% (n = 310,000) | S. cerevisiae expressing PfHsp90, BacTiter-Glo ATP, 48 h; yeast lacking PDR1 and PDR3 efflux regulators | inhibition, % at 9.4 µM;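 active = every replicate shows inhibition above about 80%, whatever the replicate mean, limit read from the data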;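 note: 0% = DMSO neutral controls and 100% = 20 µM radicicol positive controls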
# T cruzi repl: T. cruzi replication inhibition | actives 1.4% (n = 300,000) | T. cruzi beta-gal in NIH3T3, luminescence, 90 h | inhibition, % (test concentration not listed);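 active = mean inhibition across valid replicates above about 55%, limit read from the data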;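 note: signal also drops with host cell toxicity which is not excluded here; 0% = plate median of DMSO wells and 100% = zero luminescence signal; higher percent means less beta-gal luminescence so fewer parasites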
#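 compound dosing = single 50 nL compound addition per well in DMSO | material = NIH/3T3 host cells with β-galactosidase reporter T. cruzi | input = 5,000 host fibroblasts per well | timing = ≥90 h infection period, 3 h prior cell attachment | read-out basis = percent inhibition of parasite-derived β-gal signal | detection = GalScreen β-gal luminescence, detergent lysis, 60 min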
# HSF-1 act: increases HSF-1 driven luciferase reporter signal | actives 1.7% (n = 300,000) | NIH3T3-HGL HSF-1 luciferase reporter, MG132, 8 h; 100% = twice DMSO control signal | activation, % at 9 µM;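 active = mean replicate activation of at least 50% with a set share of replicates each reaching 50%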;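 note: 0% = median of the neutral control wells and 100% = twice that signal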
# N-glyco inh: N-linked glycosylation inhibition. D54 ERlucT glycosylation luciferase reporter, 24 h; percent of 100 nM tunicamycin response. reporter increase, % at 12.5 µM. actives 0.23% (n = 360,000). AID 588692;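 active = mean luciferase reporter signal, scaled so untreated is 0 and the glycosylation-blocking control 100, at or above a set limit in every replicate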;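 note: luciferase carries N-glycosylation sites so blocking glycosylation raises the light; 0% = median of neutral control wells and 100% = median of 100 nM tunicamycin wells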
# An asterisk follows results filed as active; ? = inconclusive; nt = not tested or not shown. A selection: hits, their analogues and other compounds. The true share with any hit is near 3%.
SMILES,CaV13 FRET inh,PvdQ acylase,PfHsp90 set2,T cruzi repl,HSF-1 act,N-glyco inh
Cc1ccc(S(=O)(=O)N2CC3C(=O)C[C@@H](c4ccccc4)N(S(=O)(=O)c4ccc(CCCOCCOCCNC(=O)OC(C)(C)C)cc4)C3CC2c2ccccc2)cc1 (some centres undefined),-9.8,nt,nt,nt,nt,nt
COc1cc(CNCCc2c[nH]c3ccccc23)ccc1OCc1ccccc1F,-10.2,-7.4,-16.2,54.6*,-9.9,2.6
Cc1cc(Br)c2nc(-c3cccc(Br)c3)c(Cc3cccc(Cl)c3)n2c1,-10.4,nt,nt,nt,nt,nt
CCOc1ccccc1CNC(=O)C1CCN(c2nnc(C)c3c(C)n(-c4ccc(C)cc4)nc23)CC1,-3.6,-6.1,5.0,57.2*,23.7,-15.0
C=CCNc1ccc2c(c1)OC[C@@H](CC(C)C)NS2(=O)=O,-6.3,nt,nt,nt,nt,nt
O=C(CSc1cn(Cc2ccccc2)c2ccccc12)Nc1nccs1,-6.5,-11.5,16.1,13.2,64.6*,-8.3
CCOC(=O)N/N=C(/C)c1ccc([N+](=O)[O-])o1,-7.8,-5.0,-6.5,57.5*,4.2,1.8
Cc1ccccc1/C=N/Nc1nc2ccccc2[nH]1,11.2,7.8,-5.3,32.2,228.8*,-2.6
CCOC(=O)C1=C(C(=O)OCC)C2N(Cc3ccc(C#N)cc3)c3ccccc3[C@@]23C[C@@H](C(=O)OC)N(S(=O)(=O)c2ccccc2C)C3=N1 (some centres undefined),-9.8,nt,nt,nt,nt,nt
COc1ccc(CCNc2cc(C)nc3c(-c4ccccc4)cnn23)cc1OC,-2.5,-11.3,-28.4,15.3,-0.3,-14.7
Cc1cccc(C(=O)OCC(=O)c2ccc3c(c2)OCO3)c1O,nt,12.7,10.7,5.3,66.3*,-6.6
O=C(Cc1c(F)cccc1Cl)Nc1nc2ccccc2s1,-2.1,-5.3,-32.5,13.5,62.5*,-6.1
CCC(C)(C)n1nnnc1C(c1ccncc1)N1CCC(Cc2ccccc2)CC1 (centres undefined),-3.5,-1.0,-30.4,65.3*,5.1,-7.5
Cc1c(Cl)c(C(=O)NNC(=S)Nc2ccc(F)cc2)nn1C,-2.8,-13.3,0.8,-4.8,58.9*,1.0
CCN(CC)c1ccc(/C=C2\SC(=O)N(C(C)C)C2=O)o1,nt,nt,nt,56.3*,295.4*,3.5
Cc1cc(/C=N/NC(N)=S)c(C)n1-c1ccc(Cl)cc1,-3.9,-15.4,-10.8,24.7,-21.6,-5.6
COc1ccc(C2C(C(C)=O)=C(O)C(=O)N2c2ccc(C)cc2)cc1 (centres undefined),-2.4,-13.2,12.5,28.7,60.6*,0.2
Cc1nc2ccc(C(=O)N3c4ccccc4N=C(c4ccc(C(F)(F)F)cc4)C3C(=O)NC(C)(C)C)cc2[nH]1 (centres undefined),-9.2,nt,nt,nt,nt,nt
C[C@@H]1CN([C@@H](C)CO)C(=O)CCCn2cc(nn2)CO[C@H]1CN(C)C(=O)Nc1ccccc1F,-4.2,nt,nt,nt,nt,nt
CC(NCc1ccncc1)C12CC3CC(CC(C3)C1)C2 (centres undefined),-1.2,3.1,11.2,62.6*,2.5,1.3
COc1cc(OC)cc(C(=O)Nc2ccc(-c3nc4ccccc4o3)cc2)c1,-6.2,-6.6,nt,60.3*,-2.5,0.1
Cc1ccc(NN2C(=O)C=C(c3ccccc3)C2=O)cc1,-5.1,nt,nt,12.2,207.2*,4.8
Cc1nn(Cc2ccccc2Cl)c(C)c1NC(=O)CCCn1nc([N+](=O)[O-])c(Cl)c1C,-3.2,-2.7,5.2,70.6*,60.9*,0.2
CCCCNC(=O)C1(C)CCCCCN1Cc1cc2ccccc2o1 (centres undefined),-5.5,nt,nt,nt,nt,-3.1
Cc1ccc(-c2nc(-c3ccncc3)no2)cc1C,-5.1,3.7,-16.6,-19.7,59.9*,-14.1
SMILES,CaV13 FRET inh,PvdQ acylase,PfHsp90 set2,T cruzi repl,HSF-1 act,N-glyco inh
CCCCc1c(-c2ccccc2OC)ncn1Cc1ccc([N+](=O)[O-])cc1,-8.3,nt,nt,nt,nt,nt
O=C(NCc1ccc2c(c1)OCO2)c1ccc(NC(=O)C2CCCO2)cc1 (centres undefined),-6.1,-12.2,nt,-15.9,2.1,0.9
O=C1C(Nc2ccccc2)=C(NS(=O)(=O)c2ccccc2)C(=O)c2ccccc21,-3.9,-10.2,-6.5,-3.8,60.4*,3.3
CCOc1cccc(C(=O)Nc2cccc(-c3nnc(-c4ccccc4)o3)c2)c1,-7.4,1.9,-30.0,15.3,16.1,-5.0
Cc1ccc(CSCC(=O)N2CCN(c3ccc(F)cc3)CC2)cc1,-8.2,-4.7,-12.9,56.7*,2.7,0.7
COc1ccc(C(=O)/C=C2/C(=O)Nc3ccccc32)c(OC)c1,-18.3,-17.1,-13.6,8.7,10.7,33.2*
CCN(CC)C(=O)C1=C(C)N(Cc2ccc(OC)cc2)C(=O)C(CC(=O)NCc2cccs2)C1 (centres undefined),-9.3,nt,nt,nt,nt,2.2
CC(C)CCNC(=O)c1ccc2c(SCC(=O)O)c3c(nc2c1)CCCC3,-16.4,-3.0,9.9,-4.4,61.9*,0.8
CC(=O)c1cccc(-c2ccnc3c2CC(C(=O)NCc2cccs2)O3)c1 (centres undefined),-5.5,nt,nt,nt,nt,34.5*
O=C(CCN1CCC(c2cccs2)=N1)c1cccs1,-11.3,nt,nt,-0.3,64.7*,-3.4
Cc1cccc(NC(=O)/C(C#N)=C\c2cn(CC(=O)O)c3ccccc23)c1,-5.0,10.3,5.8,-1.3,-7.7,2.1
Cc1ccc(NC(=S)Nc2ccccn2)cc1C,-1.4,-12.2,-10.9,-16.6,39.5,-3.3
CCOc1ccccc1NC(=S)NCc1ccco1,-4.6,-8.0,nt,-13.8,51.5*,-0.8
CC1CCCN(Cc2c(O)ccc3c(=O)c(-c4nc5ccccc5s4)c(N)oc23)C1 (centres undefined),-2.6,-4.2,19.3,42.5,2.0,2.1
COc1ccc(/C=C2\CCC/C(=C\C=N\N(C)C)C2=O)cc1,-5.3,-5.6,23.8,-20.8,?,8.9
COCCN(CCOC)C(=O)c1cc2sc3ccccc3c2s1,-8.7,-4.7,9.0,16.1,13.0,-0.7
COCCCn1c(SCc2nnc(-c3ccc(OC)c(OC)c3)o2)nc2ccccc2c1=O,-8.3,11.0,-3.7,13.7,29.6,-5.0
CCc1sc(C(=O)NC2CCN(C)CC2)cc1Br,-8.9,8.9,7.5,61.6*,-4.1,0.1
COc1cc(C(=O)N2CCCCC2c2cc(C(=O)Nc3ccccc3)no2)cc(OC)c1C (centres undefined),-4.8,nt,nt,nt,nt,-2.7
COC(=O)c1cc2c(c3c4cc(OC)ccc4n(S(=O)(=O)c4ccc(OC)cc4)c13)C(=O)N(Cc1ccc(C(F)(F)F)cc1)C2,-3.6,nt,nt,nt,nt,nt
Cc1ccn2c(NC3CCCC3)c(-c3ccccn3)nc2c1,-1.5,4.7,-12.7,65.3*,-9.5,-2.7
O=C(O)c1ccc(-n2cc(C(=O)c3ccccc3O)cn2)cc1,-4.4,2.3,-4.7,-15.4,-0.9,3.1
